Sampled rows, rich in hits. Any-hit rate of the full collection: about 0.3%.
LANA-nucl inh = LANA-nucleosome interaction inhibition; FITC-LANA1-23 / chicken nucleosome fluorescence polarization; stronger effect = lower value; z-score (test concentration not listed); 0.3% of 51,000 active;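 active means both repeat wells score below -2 in polarization z-score versus plate sample wells, excluding overly bright wells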
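Assay system: FITC-LANA peptide and chicken nucleosomes; input: 240 nM purified chicken nucleosomes (480 nM peptide binding sites), final; also added: 50 nM FITC-LANA1-23 probe; medium: TEN-BT buffer, pH 7.5; doses: pin-transferred compound, 100 nL; times: 10–45 min, room temperature; technique: fluorescence polarization; replication: duplicates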
BasE inh = BasE siderophore biosynthesis inhibition. purified BasE, fluorescence polarization binding displacement. inhibition, % (no concentration beside the values). 0.1% of 84,000 active. AID 485350; in the data active means inhibition above about 25%, passing the limit was not always enough
Each line names hits and unclear results; the compound was inactive in the other large screens; ! = not active in a repeat.

Cc1cccc(C)c1-n1nnnc1SCC(=O)Nc1ccc2c(c1)OCO2	none
O=C(NCCCO)Nc1ccc2nc(-c3ccco3)c(-c3ccco3)nc2c1	LANA-nucl inh -3
CCN(Cc1ccccc1)C(=O)C1CC2CCCN2C12C(=O)Nc1ccccc12 (stereo not drawn)	none
N#C/C(=C\c1ccc(-c2cc(C(F)(F)F)ccc2Cl)o1)C(=O)O	none (no result: LANA-nucl inh)
NNC(=O)Cc1nn2c(C3CCCCC3)nnc2s1	none (no result: LANA-nucl inh)
CCOc1ccc(C(=O)Nc2nc3cc4c(cc3s2)OCO4)cc1	LANA-nucl inh -2.24
COc1cc(/C=N/NC(=O)c2cc(C3CC3)[nH]n2)ccc1O	BasE inh 49
Cn1c(CN)nnc1SCc1ccccc1	none
CC(C)C(C(=O)O)N1C(=O)/C(=C/C=C/c2ccco2)SC1=S (stereo not drawn)	none
C=CCn1c(C)c(/C=C/C2=CCN(C)CC2)c2ccccc21	none
CS(=O)(=O)/C(C#N)=C/c1cccn1-c1ccc(OC(F)(F)F)cc1	none (no result: LANA-nucl inh)
COc1ccccc1CC(=O)NC1CCCCC1	none (no result: LANA-nucl inh)
Cc1cc2c(c(=O)[nH]1)C(c1ccncc1)C(C#N)=C(N)O2 (stereo not drawn)	none
N#Cc1c(NCc2ccccc2)ncc2c1Nc1ccccc1C2	LANA-nucl inh -3.3
Fc1ccc(-c2nc3ncccc3o2)cc1	none
COc1ccc(CNC(=O)C(c2cccs2)N(Cc2cccs2)C(=O)Cc2cccs2)cc1 (stereo not drawn)	none
COc1cc(SC)ccc1C(=O)N(C)C1CCN(C)CC1	none (no result: LANA-nucl inh)
O=C(O)c1ccc(C2SCCCS2)cc1	none (no result: LANA-nucl inh)
Cc1cc(N2CCCC2)ccc1/C=C/C1=CCN(C)CC1	LANA-nucl inh -4.13
O=C(Nc1ccccc1)N1CCC(C(=O)N2CCc3ccccc3C2)CC1	none (no result: LANA-nucl inh)
O=C1C(c2ccc(I)cc2)=C(O)c2ccccc21	none (no result: LANA-nucl inh)
Cc1csc(C(C#N)C(=O)CSc2nc3ccccc3n2-c2ccccc2)n1 (stereo not drawn)	BasE inh 35 (no result: LANA-nucl inh)
COC(=O)CSc1nnc(C2CCCCC2)n1Cc1ccccc1	none
O=c1[nH]c2c(s1)C1c3ccccc3OC3CCCC(S2)C31 (stereo not drawn)	LANA-nucl inh -9.75
C=CCN1C(=O)NC(=O)/C(=C\c2cn(Cc3ccccc3)c3ccccc23)C1=O	none (no result: LANA-nucl inh)
O=C1C(c2ccnc3ccccc23)=C(O)c2ccccc21	LANA-nucl inh -4.2
COc1cccc(C(=O)NCCc2cc3ccc(OC)cc3[nH]c2=O)c1	none
OCCN(CCO)c1nc(N2CCCCC2)c2nc(N(CCO)CCO)nc(N3CCCCC3)c2n1	LANA-nucl inh -2.3!, BasE inh 36!
Cc1ccccc1Nc1nc(N)nc(CN2CCC(C)CC2)n1	none (no result: LANA-nucl inh)
COc1ccc(-c2nnc(SCC3COc4ccccc4O3)o2)cc1 (stereo not drawn)	none (no result: LANA-nucl inh)
COC(=O)C1=C(N)Oc2cc(C)[nH]c(=O)c2C1c1ccccc1OC (stereo not drawn)	BasE inh 43
O=S(=O)(Cc1nc(CSc2ccccn2)cs1)c1ccc(Cl)cc1	none (no result: LANA-nucl inh)
Cc1ccc(C)n1-c1ccsc1C(=O)CC#N	none (no result: BasE inh)
O=C(O)CCC(C(=O)O)N1C(=O)/C(=C/C=C/c2ccco2)SC1=S (stereo not drawn)	LANA-nucl inh -2.2
CCCc1nnc(SCC(=O)Nc2ccccc2)o1	none
Cc1csc(C(C#N)C(=O)CSc2cc(C)c3ccccc3n2)n1 (stereo not drawn)	none (no result: LANA-nucl inh)
O=C(Cn1cnc2ccccc21)OCc1ccc(Br)cc1	BasE inh 27 (no result: LANA-nucl inh)
CN(Cc1ccccc1F)C(=O)CNC(N)=O	none (no result: LANA-nucl inh)
CSC1=N/C(=C\c2ccccc2)C(=O)S1	none
Oc1ccc(/C=N/NC(=S)Nc2ccc(Cl)cc2Cl)c(O)c1O	BasE inh 34 (no result: LANA-nucl inh)
NC(c1ccccc1)c1ccccc1	none (no result: LANA-nucl inh)
COC(=O)c1ccc(COc2ccc(F)cc2)cc1	none
CCN(CC)c1ccc(/C=C2\N=C(SC)SC2=O)cc1	LANA-nucl inh -2.6
COc1ccc(Cc2nnc3n2N=C(c2ccc(C)c(C)c2)C(C)S3)cc1OC (stereo not drawn)	none (no result: LANA-nucl inh)
COC(=O)c1sc2nc(-c3ccco3)cc(C(F)(F)F)c2c1N	none
Cc1cccc(N2C(=O)CS/C2=N/NC(=O)c2cccc(Cl)c2)c1	none
COc1cc(/C=N/NC(=O)c2ccccc2-n2cccc2)ccc1O	none (no result: LANA-nucl inh)
Oc1ccc(C2SCCS2)cc1	BasE inh 53 (no result: LANA-nucl inh)
Cc1occc1-c1nnc(SCC(=O)NCc2ccc3c(c2)OCO3)n1CC(C)C	none
Nc1ccc(N2CCOCC2)c(N)c1	BasE inh 36.8
O=C(O)CC12CC3CC(C1)CC(CC(=O)O)(C3)C2	none (no result: LANA-nucl inh)
C1CCCN(c2nc3nonc3nc2N2CCCCCC2)CC1	none
O=C(NN1C(=O)/C(=C\C=C\c2ccco2)SC1=S)c1ccccc1O	none
COc1cccc2c1C(=O)c1c(O)c3c(c(O)c1C2=O)C[C@@](O)(C(=O)CO)C[C@@H]3O[C@H]1C[C@H](N)[C@H](O)[C@H](C)O1	LANA-nucl inh -8.45!
O=C(Cc1nncn1-c1ccccc1)c1ccc(O)cc1O	BasE inh 33 (no result: LANA-nucl inh)
CCOC(=O)/C(C#N)=C\c1cc2ccc(OC)cc2[nH]c1=O	LANA-nucl inh -4.54
Cc1cc(O)c(Cc2c(O)cc(C)n(C)c2=O)c(=O)n1C	LANA-nucl inh -2.4
Cc1nc2ccccn2c1/C=C1\C(=O)N(C)C(=S)N1C	none (no result: LANA-nucl inh)
O=C(O)COc1ccccc1C=C1C(=O)c2ccccc2C1=O	none (no result: LANA-nucl inh)
Cc1ccc(S(=O)(=O)N2CCC[C@H]2C(=O)OCC(=O)N2c3ccccc3NC(=O)C2(C)C)cc1	none (no result: LANA-nucl inh)
Fc1ccc(-c2nc3n(n2)Cc2ccccc2-3)cc1	none
CCC(C)NC(=O)Cn1ncc2c1-c1ccccc1OC2 (stereo not drawn)	none
CCOC(=O)Cn1c2[n+](c3ccccc31)CC(O)CS2 (stereo not drawn)	none
O=C(CCc1c[nH]c2ccccc12)OCc1nnc(-c2ccccc2)o1	LANA-nucl inh -2.1
NC(=O)Cn1cnc2ccccc21	none
COC(=O)c1sc2nc3c(c(C(F)(F)F)c2c1N)CN(C(C)=O)CC3	LANA-nucl inh -8.1
Cc1ccc(C)n1-c1cc(Cl)ccc1C(=O)O	BasE inh 85
COc1cccc(C(=O)Nc2nc3cc4c(cc3s2)OCO4)c1	none
O=c1[nH]nc2c3c(cccc13)-c1ccccc1-2	none
COc1ccccc1NC(=O)CC(O)(C(F)(F)F)C(F)(F)F	none
Cc1ccc(-n2c(C)c3c(C)nnc(C)c3c2C)cc1C	none
O=C1CN(C(=O)CC2c3ccccc3-c3ccccc32)CC(=O)N1	BasE inh 43
O=C1N/C(=N/N=C\c2[nH]ncc2Br)SC1c1ccccc1 (stereo not drawn)	BasE inh 26.8
Cc1n[nH]c(C)c1CC(=O)NCCC1=CCCCC1	none
Cc1cc(C)nc(NCCCO)n1	none
Cc1ccc(C)n1-c1ccsc1C(=O)O	LANA-nucl inh -3.69
O=C1CSc2sc(=S)sc2S1	BasE inh 28 (no result: LANA-nucl inh)
Cc1cccc2[nH]ncc12	BasE inh 24.7
Cc1cc(O)c(Cc2cc(Cl)c3cccnc3c2O)c(=O)o1	BasE inh 78 (no result: LANA-nucl inh)
O=C(CC1SC(=O)NC1=O)Nc1ccccc1NC(=O)CC1SC(=O)NC1=O (stereo not drawn)	none
CCc1cc2c(C)cc(=O)oc2cc1OC(=O)[C@@H]1CCCN1C(=O)OC(C)(C)C	none (no result: LANA-nucl inh)
COCCn1c(SCC(=O)NCc2ccc3c(c2)OCO3)nnc1-c1c[nH]c2ccccc12	LANA-nucl inh -2.2
CC(C)C(=O)Nc1cccc(-c2nc3ccccc3o2)c1	none
O=C1/C(=C\C=C\c2ccco2)SC(=S)N1NS(=O)(=O)c1ccccc1	BasE inh 40
CCNC(=O)C(C)Oc1ccc(Cl)c(C)c1 (stereo not drawn)	none

Compound activity deposited in PubChem by ICCB-Longwood Screening Facility, Harvard Medical School.
